Like-named read-outs stand apart in the source and are kept apart here.
Tests used:
[1] = not told; cited from earlier work
CYP2E1 [2] = details: in vitro competition assay; cited from earlier work
[3] = humans, 24h after oral administration of ^14C-labeled 4AP; cited from earlier work
CYP2E1 [4] = details: humans, DSF treatment; cited from earlier work
[5] = format: in vivo, mice
[6] = cited from earlier work
[7] = cited from earlier work; remark: listed apart in the source
[8] = format: in vivo, mice; remark: listed apart in the source
Outline: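 Mice (isoflurane-anesthetized or awake) given IV tracer (>99% radiochemical purity, in 95% 20 mM sodium phosphate pH 8.0/5% EtOH); euthanized 35 min later. Brain homogenized in 0.4 N HClO4 (~1:2 w/v) by 30 s ultrasonication at 4 °C, spun 21,000 RCF, 8 °C, 7 min. Plasma and pH-neutralized supernatant passed through 10K filter, then radio-HPLC on C18 with 10 mM NH4HCO3 pH 8.0/MeCN (96:4). Samples kept on ice. Percent parent fraction reported.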

Nc1cc[n+]([O-])cc1F [3F4AP N-oxide]
permeability across an artificial brain membrane [1]: low permeability

Nc1ccncc1F [3F4AP, 3-fluoro-4-aminopyrdine]
affinity of CYP2E1 relative to the affinity for 4AP (CYP2E1 [2]): 50 times

Nc1ccncc1 [4AP, 4-aminopyridine]
radioactive species recovered in urine corresponding to the unchanged drug [3]: ~ 90%

Nc1c(O)cncc1F [5-hydroxy-3F4AP]
permeability across an artificial brain membrane [1]: low permeability

CCN(CC)C(=S)SSC(=S)N(CC)CC [DSF, disulfiram]
prevention of clinical isoflurane metabolism (CYP2E1 [4]): 80–90%

Nc1ccncc1[18F] [[^18F]3F4AP, 3-[^18F]fluoro-4-aminopyridine]
SUV35 min-br (awk mice) ([5]; brain, 35 min post-injection, IV, awake mice, n = 20, mean ± SEM): 0.28 ± 0.04 | WB and brain SUV values, awake vs anesthetized mice ([5]; euthanized at 60 sec (1 min) post-tracer injection, Fig. S1): no significant differences | SUV35 min-WB (awk mice) ([5]; whole blood, 35 min post-injection, IV, awake mice, mean ± SEM): 0.51 ± 0.05 | SUV35 min-WB (iso mice) ([5]; whole blood, 35 min post-injection, IV, isoflurane-anesthetized mice, mean ± SEM): 0.66 ± 0.08 | brain uptake SUV at 4 min ([6]; NHPs, brain, 4 min): > 3 | parent fraction (metabolic stability) ([6]; NHPs, up to 2h post-injection): > 90% | brain SUV 90 min post-injection ([6]; anesthetized NHPs, brain TAC, Fig. 3A): ~ 1.50 | SUV90 min-WB (NHP) ([6]; anesthetized NHPs, whole blood, 90 min): 0.946 | brain SUV 90 min post-injection ([7]; awake humans, brain TAC, Fig. 3A): 0.54 | SUV90 min-WB (human) ([7]; awake humans, whole blood, 90 min): 0.87 | parent remaining in blood ([7]; humans, 1h post-injection): less than 50% | percent parent fraction in brain (%PFawk-br) ([8]; brain, awake mice, 35 min post-tracer, n = 8, mean ± SEM): 80.3 ± 2.7% | proportion of radiometabolites in the brain, anesthetized mice ([8]; brain, isoflurane-anesthetized mice, 35 min): 1.6% | percent parent fraction in brain (%PFiso-br) ([8]; brain, isoflurane-anesthetized mice, 35 min post-tracer, n = 5, mean ± SEM): 98.4 ± 0.2% | concentration of metabolites in plasma, awake mice ([8]; plasma, awake mice, 35 min): 82.3% | percent parent fraction in plasma (%PFawk-pl) ([8]; plasma, awake mice, 35 min post-tracer, n = 11, mean ± SEM): 17.7 ± 1.7% | concentration of metabolites in plasma, anesthetized mice ([8]; plasma, isoflurane-anesthetized mice, 35 min): 25.2% | percent parent fraction in plasma (%PFiso-pl) ([8]; plasma, isoflurane-anesthetized mice, 35 min post-tracer, n = 10, mean ± SEM): 74.8 ± 1.6%
